Measurements taken from PMC7559877 (iScience, 2020).

Legend:
[1] = system: JE6.1; assay: Tumoricidal activity against human lymphoma cell line JE6.1; format: cell-based
[2] = system: U937; assay: Tumoricidal activity against human lymphoma cell line U937; format: cell-based; conditions: U-937
[3] = system: DL tumor cells; assay: In vitro tumoricidal activity; format: cell-based, murine; conditions: Mus musculus, read-out: growth inhibition, highest inhibition recorded
[4] = system: IFN-γ; assay: IFN-γ production by CTLs derived from treated DL mice; format: in vivo; conditions: CD8+ T cells; text to Figure 5K
Summary of the method: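 CD8+ T cells (CTLs) are taken from DL lymphoma-bearing mice treated with oral test compound plus rIL15-activated dendritic cells and compared with cells from untreated DL mice. IFN-γ is read by flow cytometry histogram. Data shown are representative of four experiments (n = 4).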

[5] = system: CD4+CD25+FOXP3+ Treg cells; assay: Flow cytometry of CD4+CD25+FOXP3+ Treg cells in DL mice; format: in vivo; conditions: in the spleen (so in the source); DL mouse 19.4%; Figure 2I
[6] = system: THP-1; assay: Tumoricidal activity against human lymphoma cell line THP-1; format: cell-based
[7] = system: Raji; assay: Tumoricidal activity against human lymphoma cell line Raji; format: cell-based

Cc1cccc(-c2nn3c(c2-c2ccnc4ccc(C(N)=O)cc24)CCC3)n1 [galunisertib]
IC50 [1]: 164 nM
IC50 [2]: 124 nM
inhibition at 10 µM [3]: ~80%
IFN-γ in T cells derived from treated animals [4]: 52%
CD4+CD25+ cells [5]: intermediate effect
IC50 [6]: 108 nM
IC50 [7]: 776 nM
